Test results as given in ChEMBL document CHEMBL3526035, “Role of the intestinal peptide transporter PEPT1 in oseltamivir absorption: in vitro and in vivo studies” (Drug Metab Dispos, 2012).

Legend:
[1] = Tmax in adult fasted Sprague-Dawley rat at 30 mg/kg, po administered as 125 mM aqueous Gly-Sar solution by HPLC-tandem mass spectrometry; type: ADME, organism-based; parameters: dose 30 mg/kg, route oral; settings: in vivo
Summary of the method: (§1)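 Male Sprague-Dawley rats (7–8 weeks, 243–283 g) had jugular-vein cannulas and 3 days' recovery. Fasting ran from 6 h predose through the 6 h study. Three rats per vehicle received 30 mg/kg oral (10 ml/kg). Blood was sampled 0.25–6 h into K2EDTA tubes with dichlorvos. Plasma was assayed by HPLC-MS/MS (0.1–500 µg/l). Tmax was read graphically (noncompartmental).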

[2] = biological target: T1, Solute carrier family 15 member 1 (Homo sapiens, UniProt P46059); experiment: Inhibition of human PEPT1 expressed in CHOK1 cells assessed as Gly-Sar uptake at 0.3 to 10 mM after 10 mins by HPLC coupled with radiodetection analysis; type: cell-based; settings: cho-k1, 10 min, 10000 µM
T1 sequence (P46059 whole entry): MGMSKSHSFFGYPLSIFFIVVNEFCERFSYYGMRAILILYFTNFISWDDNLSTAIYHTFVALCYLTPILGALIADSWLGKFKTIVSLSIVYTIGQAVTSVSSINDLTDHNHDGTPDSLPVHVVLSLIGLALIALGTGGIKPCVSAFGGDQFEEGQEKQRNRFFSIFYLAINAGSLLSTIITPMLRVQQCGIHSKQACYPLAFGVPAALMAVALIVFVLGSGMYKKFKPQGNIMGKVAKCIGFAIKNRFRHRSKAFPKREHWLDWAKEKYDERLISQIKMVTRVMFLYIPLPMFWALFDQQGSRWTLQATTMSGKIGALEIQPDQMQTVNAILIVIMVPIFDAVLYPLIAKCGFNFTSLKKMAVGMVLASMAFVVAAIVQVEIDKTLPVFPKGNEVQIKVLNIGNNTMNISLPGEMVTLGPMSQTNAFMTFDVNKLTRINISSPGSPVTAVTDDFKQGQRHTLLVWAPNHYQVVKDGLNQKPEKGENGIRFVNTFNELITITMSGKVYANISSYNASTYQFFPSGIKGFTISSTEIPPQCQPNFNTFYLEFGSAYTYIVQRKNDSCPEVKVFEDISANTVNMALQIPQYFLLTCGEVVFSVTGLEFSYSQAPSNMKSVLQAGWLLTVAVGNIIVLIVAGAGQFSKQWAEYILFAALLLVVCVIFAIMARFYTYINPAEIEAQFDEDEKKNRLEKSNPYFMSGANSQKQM
Summary of the method: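 Competition assay in CHO-PEPT1 cells: 2 µM [3H]Gly-Sar with oseltamivir or oseltamivir carboxylate at 0.3–10 mM, 10 min at 37°C, pH 6, KH/MES buffer. Tyr-Phe 0.5 mM served as positive control. Intracellular radioactivity was measured per mg protein. Three independent experiments.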

[3] = Terminal half life in healthy human at 150 mg, po administered as single dose by HPLC-tandem mass spectrometry under fed conditions; type: ADME, organism-based; settings: in vivo, read-out: beta t1/2 (converted)
Summary of the method: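 Open-label crossover food-effect study in 18 healthy volunteers (9 male, 9 female, mean age 26). Each received a single 150 mg oral dose of the marketed formulation, once fasting from midnight and once after a high-fat, high-calorie breakfast, separated by a 7–10 day washout. Plasma and urine were collected over 0–72 h and assayed by HPLC-MS/MS for oseltamivir and carboxylate.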

[4] = AUC(0 to infinity) in adult fasted Sprague-Dawley rat at 30 mg/kg, po administered as water solution by HPLC-tandem mass spectrometry; type: ADME, organism-based; parameters: time infinity, dose 30 mg/kg, route oral; settings: plasma
Summary of the method: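 Adult male Sprague-Dawley rats (243-283 g), jugular-cannulated, fasted from 6 h before dosing through the 6-h study. Given 30 mg/kg orally (free base) at 10 ml/kg, n=3/group. Blood sampled at 0.25-6 h into K2EDTA with dichlorvos esterase inhibitor. Plasma assayed by LC-MS/MS (0.1-500 μg/l). Noncompartmental analysis: linear-trapezoid AUC; infinity extrapolation via log-linear terminal λz.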

[5] = Drug uptake in CHOK1 cells expressing human PEPT1 at pH 5 by HPLC coupled with radiodetection analysis; type: ADME, cell-based, Cricetulus griseus; settings: chinese hamster, cho-k1, pH 5
Summary of the method: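 Accumulation of [14C]oseltamivir or its carboxylate in CHO-PEPT1 versus CHO-K1 cells. Conditions varied: KH buffer (with MES) or Hanks' balanced salt solution, pH 5 or 6 readjusted after substrate addition, 30 s to 15 min at 37°C. Uptake was quenched with ice-cold PBS-BSA, followed by Triton X-100 lysis, scintillation counting, and BCA protein normalization. HPLC-radiodetection checked ester stability.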

[6] = Apparent oral clearance in healthy human at 150 mg, po administered as single dose by HPLC-tandem mass spectrometry under fed conditions; type: ADME, organism-based; settings: in vivo
Summary of the method: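 Open-label crossover in 18 healthy volunteers (9 male, 9 female, mean age 26). Each received marketed oseltamivir 150 mg orally, once fasted from midnight and once after a high-fat, high-calorie breakfast, with a 7-10 day washout. Plasma and urine collected over 0-72 h and analysed by HPLC-MS/MS. AUC and Cmax compared after log transformation.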

[7] = AUC(0 to 24 hrs) in adult fed Sprague-Dawley rat at 30 mg/kg, po administered as water solution by HPLC-tandem mass spectrometry; type: ADME, organism-based; parameters: time < 24 hr, dose 30 mg/kg, route oral; settings: plasma
Summary of the method: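 Sprague-Dawley males, 7-8 weeks, 243-283 g, jugular-cannulated, 3 days' recovery; fed (chow ad libitum). Single oral dose of 30 mg/kg (free base) at 10 ml/kg; 3 rats/group. Jugular blood taken at 0.25-24 h into K2EDTA with dichlorvos, kept on ice. Plasma analysed by validated LC-MS/MS (0.1-500 μg/l). Noncompartmental analysis; AUC by linear trapezoid, AUC0-∞ extrapolated using λz.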

[8] = Cmax in adult fed Sprague-Dawley rat at 30 mg/kg, po administered as solution in bovine milk by HPLC-tandem mass spectrometry; type: ADME, organism-based; parameters: dose 30 mg/kg, route oral; settings: in vivo
Summary of the method: (§2)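 Adult cannulated Sprague-Dawley rats, fasted (from 6 h predose) or fed, dosed orally at 30 mg/kg (10 ml/kg), 3 per group. Serial jugular plasma with dichlorvos stabilisation, measured by LC-MS/MS. Cmax read graphically from the concentration-time profile.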

[9] = Cmax in adult fed Sprague-Dawley rat at 30 mg/kg, po administered as water solution by HPLC-tandem mass spectrometry; type: ADME, organism-based; parameters: dose 30 mg/kg, route oral; settings: in vivo; summary of the method: as §2
[10] = Tmax in juvenile fasted Sprague-Dawley rat at 30 mg/kg, po administered as 125 mM aqueous Gly-Sar solution by HPLC-tandem mass spectrometry; type: ADME, organism-based; parameters: dose 30 mg/kg, route oral; settings: in vivo
Summary of the method: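 Seven-day-old Sprague-Dawley pups, males and females, 15 per group, were gavaged with 30 mg/kg (10 ml/kg). Breast-fed pups stayed with their dams; fasted pups were removed from 8 h predose through 5 h. Cardiac blood was drawn under isoflurane at 0.25, 0.5, 1, 2 and 5 h (composite, n=3/time point), with dichlorvos added. Plasma was analyzed by HPLC-MS/MS and Tmax read graphically.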

[11] = Tmax in adult fasted Sprague-Dawley rat at 30 mg/kg, po administered as water solution by HPLC-tandem mass spectrometry; type: ADME, organism-based; parameters: dose 30 mg/kg, route oral; settings: in vivo; summary of the method: as §1
[12] = Drug uptake in CHOK1 cells by HPLC coupled with radiodetection analysis in presence of KH and Hanks' balanced salt solution; type: ADME, cell-based, Cricetulus griseus; settings: chinese hamster, cho-k1

| Compound | Tmax [1] [h] | inhibition (INH) [2] | half-life [3] [h] | AUC(0-inf) [4] [ng·h/mL] | Drug uptake [5] | CL/F [6] [mL/min] | AUC(0-t) at 24 h [7] [ng·h/mL] | Cmax [8] [ng/mL] | Cmax [9] [ng/mL] | Tmax [10] [h] | Tmax [11] [h] | Drug uptake [12] |
| --- | --- | --- | --- | --- | --- | --- | --- | --- | --- | --- | --- | --- |
| CCC(CC)O[C@@H]1C=C(C(=O)O)C[C@H](N)[C@H]1NC(C)=O [OSELTAMIVIR CARBOXYLATE] | 1.17 | Not Active | 8.2 | 6140 | Active | 385 | 5280 | 1310 | 1110 | 2 | 1.08 | Active |
| CCOC(=O)C1=C[C@@H](OC(CC)CC)[C@H](NC(C)=O)[C@@H](N)C1 [OSELTAMIVIR] | 0.25 | Not Active | 2.15 | 2710 | Active | 9540 | 2510 | 1430 | 1270 | 0.5 | 0.83 | Active |
